ChEMBL document CHEMBL4765363, “Design, synthesis and biological evaluation of 4-aniline quinazoline derivatives conjugated with hydrogen sulfide (HS) donors as potent EGFR inhibitors against L858R resistance mutation” (Eur J Med Chem, 2020)

Tests used:
[1] = target: Epidermal growth factor receptor (Homo sapiens) (UniProt P00533); experiment: Inhibition of wild type EGFR in human A549 cells assessed as cell growth inhibition measured after 72 hrs by Celltiter-Glo luminescent cell viability assay; format: cell-based
Epidermal growth factor receptor (Homo sapiens), sequence (P00533 whole entry): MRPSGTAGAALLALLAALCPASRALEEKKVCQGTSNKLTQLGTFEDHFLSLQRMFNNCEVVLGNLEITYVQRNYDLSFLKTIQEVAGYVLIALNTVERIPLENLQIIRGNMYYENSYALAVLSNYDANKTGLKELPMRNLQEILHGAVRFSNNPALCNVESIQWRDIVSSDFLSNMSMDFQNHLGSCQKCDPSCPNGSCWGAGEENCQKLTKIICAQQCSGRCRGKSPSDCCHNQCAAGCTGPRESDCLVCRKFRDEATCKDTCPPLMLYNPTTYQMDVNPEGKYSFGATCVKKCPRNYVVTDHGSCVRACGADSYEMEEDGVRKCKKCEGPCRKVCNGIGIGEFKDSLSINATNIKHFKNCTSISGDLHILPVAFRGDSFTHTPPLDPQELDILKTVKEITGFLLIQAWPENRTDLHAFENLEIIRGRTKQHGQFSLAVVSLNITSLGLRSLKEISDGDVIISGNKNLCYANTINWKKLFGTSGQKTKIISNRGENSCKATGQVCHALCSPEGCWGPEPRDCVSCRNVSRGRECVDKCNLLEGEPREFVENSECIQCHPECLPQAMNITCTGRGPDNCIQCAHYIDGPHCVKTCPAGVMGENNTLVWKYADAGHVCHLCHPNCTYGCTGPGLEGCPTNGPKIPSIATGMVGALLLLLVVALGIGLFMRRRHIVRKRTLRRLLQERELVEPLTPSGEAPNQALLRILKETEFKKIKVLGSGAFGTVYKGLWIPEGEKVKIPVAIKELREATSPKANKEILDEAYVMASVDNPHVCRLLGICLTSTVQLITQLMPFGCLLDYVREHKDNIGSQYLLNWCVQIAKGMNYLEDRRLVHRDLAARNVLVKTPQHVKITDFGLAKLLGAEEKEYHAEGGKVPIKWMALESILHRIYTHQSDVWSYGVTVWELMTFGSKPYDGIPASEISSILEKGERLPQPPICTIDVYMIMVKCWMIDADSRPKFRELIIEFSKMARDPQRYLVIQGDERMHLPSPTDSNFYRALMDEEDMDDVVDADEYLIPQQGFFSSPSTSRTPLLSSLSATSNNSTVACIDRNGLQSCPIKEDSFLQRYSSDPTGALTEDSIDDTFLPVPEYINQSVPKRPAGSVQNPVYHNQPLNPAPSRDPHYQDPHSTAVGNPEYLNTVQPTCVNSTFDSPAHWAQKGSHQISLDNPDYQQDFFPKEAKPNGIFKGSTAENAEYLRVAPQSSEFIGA
Summary of the method: (§1)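 Cells seeded at 2500-3000 per well and exposed to test agents across a concentration series for 72 h. Viability read by CellTiter-Glo luminescence, normalized to DMSO controls. Mean of three independent measurements (standard error <20%); GI50 obtained by curve fitting. Single-concentration readout is proliferation rate at 10 µM.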

[2] = target: Epidermal growth factor receptor (Mus musculus) (UniProt Q01279); settings: BaF3, time 72.0 hrs
Epidermal growth factor receptor (Mus musculus), sequence (Q01279 whole entry): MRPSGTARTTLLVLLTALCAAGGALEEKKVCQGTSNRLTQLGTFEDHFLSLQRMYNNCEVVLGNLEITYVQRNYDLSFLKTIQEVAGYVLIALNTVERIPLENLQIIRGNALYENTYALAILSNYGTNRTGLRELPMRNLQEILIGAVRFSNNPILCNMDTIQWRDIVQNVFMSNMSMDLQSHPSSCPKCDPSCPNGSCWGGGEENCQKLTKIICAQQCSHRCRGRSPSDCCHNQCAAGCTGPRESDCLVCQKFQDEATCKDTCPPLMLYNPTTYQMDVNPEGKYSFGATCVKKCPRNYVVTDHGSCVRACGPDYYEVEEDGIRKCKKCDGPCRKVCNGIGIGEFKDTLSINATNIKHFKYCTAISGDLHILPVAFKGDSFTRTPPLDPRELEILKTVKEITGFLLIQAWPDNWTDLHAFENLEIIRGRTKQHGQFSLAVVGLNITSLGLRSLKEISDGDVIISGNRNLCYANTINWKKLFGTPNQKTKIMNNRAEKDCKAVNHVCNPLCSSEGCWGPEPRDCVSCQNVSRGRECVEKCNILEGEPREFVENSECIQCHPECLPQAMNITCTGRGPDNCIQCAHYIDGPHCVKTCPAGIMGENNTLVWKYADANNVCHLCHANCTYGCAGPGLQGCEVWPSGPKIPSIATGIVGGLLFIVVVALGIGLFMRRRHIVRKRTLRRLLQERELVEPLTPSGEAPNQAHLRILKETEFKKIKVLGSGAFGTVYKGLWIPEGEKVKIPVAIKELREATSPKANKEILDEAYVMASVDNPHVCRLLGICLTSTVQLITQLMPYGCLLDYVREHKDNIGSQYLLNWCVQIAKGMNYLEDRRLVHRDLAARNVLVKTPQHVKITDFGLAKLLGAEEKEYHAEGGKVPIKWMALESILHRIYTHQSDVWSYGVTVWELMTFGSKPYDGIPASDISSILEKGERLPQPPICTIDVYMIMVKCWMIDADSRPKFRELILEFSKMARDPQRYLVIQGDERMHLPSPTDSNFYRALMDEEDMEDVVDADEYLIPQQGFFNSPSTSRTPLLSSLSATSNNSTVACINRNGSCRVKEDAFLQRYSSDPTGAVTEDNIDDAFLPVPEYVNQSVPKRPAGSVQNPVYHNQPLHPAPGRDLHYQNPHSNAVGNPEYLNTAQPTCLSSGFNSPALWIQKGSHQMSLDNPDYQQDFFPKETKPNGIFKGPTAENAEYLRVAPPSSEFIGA

[3] = target: Epidermal growth factor receptor (Homo sapiens) (UniProt P00533); settings: BaF3, time 72.0 hrs
[4] = test system: Epidermal growth factor receptor (Homo sapiens), P00533 [L858R]; settings: BaF3, time 72.0 hrs
Epidermal growth factor receptor (Homo sapiens), P00533 [L858R], sequence (P00533 whole entry L858R): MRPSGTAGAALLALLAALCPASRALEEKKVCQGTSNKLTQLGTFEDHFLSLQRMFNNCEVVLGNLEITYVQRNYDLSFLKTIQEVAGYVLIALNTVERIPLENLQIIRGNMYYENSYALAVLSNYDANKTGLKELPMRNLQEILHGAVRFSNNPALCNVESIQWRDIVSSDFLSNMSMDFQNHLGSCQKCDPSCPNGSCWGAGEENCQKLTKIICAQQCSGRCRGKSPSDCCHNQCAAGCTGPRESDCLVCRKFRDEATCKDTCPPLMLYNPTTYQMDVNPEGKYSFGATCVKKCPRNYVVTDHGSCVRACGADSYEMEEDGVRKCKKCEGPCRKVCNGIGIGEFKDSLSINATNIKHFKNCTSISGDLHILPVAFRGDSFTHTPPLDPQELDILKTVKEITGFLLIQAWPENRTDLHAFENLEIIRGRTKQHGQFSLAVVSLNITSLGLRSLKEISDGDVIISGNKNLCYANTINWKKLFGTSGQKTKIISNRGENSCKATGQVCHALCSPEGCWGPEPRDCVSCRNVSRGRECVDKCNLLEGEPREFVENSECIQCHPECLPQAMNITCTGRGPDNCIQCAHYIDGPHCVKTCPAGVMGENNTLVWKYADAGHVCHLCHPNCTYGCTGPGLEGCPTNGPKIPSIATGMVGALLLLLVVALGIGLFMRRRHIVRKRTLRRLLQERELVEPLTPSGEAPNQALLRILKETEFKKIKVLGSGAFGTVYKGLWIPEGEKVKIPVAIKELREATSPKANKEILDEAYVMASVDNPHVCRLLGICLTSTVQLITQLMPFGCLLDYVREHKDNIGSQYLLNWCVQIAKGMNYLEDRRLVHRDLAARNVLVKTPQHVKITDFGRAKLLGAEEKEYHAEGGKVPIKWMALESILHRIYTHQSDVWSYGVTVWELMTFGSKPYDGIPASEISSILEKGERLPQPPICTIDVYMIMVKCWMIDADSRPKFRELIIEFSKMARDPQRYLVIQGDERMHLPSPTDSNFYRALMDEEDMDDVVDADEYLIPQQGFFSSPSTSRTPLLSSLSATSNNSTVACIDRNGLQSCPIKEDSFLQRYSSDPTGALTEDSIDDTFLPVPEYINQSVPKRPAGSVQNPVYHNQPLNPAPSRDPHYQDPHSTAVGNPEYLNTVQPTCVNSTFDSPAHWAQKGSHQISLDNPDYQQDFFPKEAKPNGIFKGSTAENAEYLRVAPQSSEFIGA

[5] = test system: Epidermal growth factor receptor (Homo sapiens), P00533 [L858R,T790M]; settings: BaF3, time 72.0 hrs
Epidermal growth factor receptor (Homo sapiens), P00533 [L858R,T790M], sequence (P00533 whole entry T790M/L858R, looked up): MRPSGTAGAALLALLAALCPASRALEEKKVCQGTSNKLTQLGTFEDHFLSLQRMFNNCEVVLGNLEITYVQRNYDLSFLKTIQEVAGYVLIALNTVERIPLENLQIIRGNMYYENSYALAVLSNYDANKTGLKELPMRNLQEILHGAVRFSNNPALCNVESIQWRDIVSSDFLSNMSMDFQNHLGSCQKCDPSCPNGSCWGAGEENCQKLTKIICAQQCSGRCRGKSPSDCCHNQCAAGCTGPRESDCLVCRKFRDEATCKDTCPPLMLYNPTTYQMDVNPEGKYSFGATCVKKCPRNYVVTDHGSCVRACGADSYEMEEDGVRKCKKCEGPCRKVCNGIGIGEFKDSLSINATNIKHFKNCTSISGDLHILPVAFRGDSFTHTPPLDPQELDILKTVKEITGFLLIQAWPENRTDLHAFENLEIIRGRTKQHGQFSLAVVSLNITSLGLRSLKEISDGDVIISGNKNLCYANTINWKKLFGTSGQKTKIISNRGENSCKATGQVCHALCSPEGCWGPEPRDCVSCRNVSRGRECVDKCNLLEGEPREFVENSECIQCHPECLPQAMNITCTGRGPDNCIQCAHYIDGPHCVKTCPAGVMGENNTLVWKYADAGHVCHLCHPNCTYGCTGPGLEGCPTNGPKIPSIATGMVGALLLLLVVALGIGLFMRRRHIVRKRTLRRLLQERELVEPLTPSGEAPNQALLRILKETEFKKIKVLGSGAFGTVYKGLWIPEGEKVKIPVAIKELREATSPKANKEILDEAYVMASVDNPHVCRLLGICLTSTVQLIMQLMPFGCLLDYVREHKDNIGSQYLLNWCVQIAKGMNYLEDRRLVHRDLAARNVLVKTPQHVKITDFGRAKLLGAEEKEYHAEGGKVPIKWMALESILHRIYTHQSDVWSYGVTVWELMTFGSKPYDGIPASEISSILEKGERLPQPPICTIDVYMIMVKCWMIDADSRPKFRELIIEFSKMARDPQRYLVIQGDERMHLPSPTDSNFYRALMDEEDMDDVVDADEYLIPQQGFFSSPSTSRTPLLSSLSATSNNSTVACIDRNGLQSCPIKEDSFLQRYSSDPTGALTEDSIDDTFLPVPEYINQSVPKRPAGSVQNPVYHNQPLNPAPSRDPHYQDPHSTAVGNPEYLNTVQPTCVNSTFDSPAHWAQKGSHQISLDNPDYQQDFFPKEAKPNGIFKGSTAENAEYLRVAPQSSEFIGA

[6] = test system: Epidermal growth factor receptor (Homo sapiens), P00533 [L858R]; settings: NCI-H3255, time 72.0 hrs
[7] = Induction of H2S generation in pH 7.4 PBS:acetone buffer at 10 to 200 uM measured after 3 hrs by NIR-HS probe based fluorescence spectrophotometric method; format: functional; settings: dose 10-200 µM
Summary of the method: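 NIR-HS probe (10 µM) incubated with compound (0, 5, 10, 50, 100, 200 µM) in PBS:acetone 2:3 (pH 7.4) at 37 °C for 3 h. Fluorescence read at ex 670 / em 723 nm.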

[8] = Induction of H2S generation in pH 7.4 PBS:acetone buffer at 20 uM measured after 2 hrs by NIR-HS probe based fluorescence spectrophotometric method; format: functional
Summary of the method: (§2)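 Compound at 20 µM incubated with NIR-HS (10 µM) in PBS:acetone 2:3 at 37 °C, sampled from 0 to 180 min (0, 5, 30, 60, 90, 120, 150, 180 min). Emission read at 723 nm (ex 670 nm). H2S quantified against a Na2S calibration curve (0-8 µM, same probe and conditions, 3 h, F/F0 at 723 nm).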

[9] = test system: Epidermal growth factor receptor (Homo sapiens), P00533 [C797S]; experiment: Inhibition of TEL-fused EGFR C797S mutant (unknown origin) transfected in mouse BaF3 cells assessed as reduction in cell proliferation incubated for 72 hrs by Celltiter-Glo luminescent cell viability assay; format: cell-based; summary of the method: as §1
[10] = test system: Epidermal growth factor receptor (Homo sapiens), P00533 [L858R]; experiment: Inhibition of EGFR L858R mutant in human NCI-H3255 cells assessed as cell growth inhibition measured after 72 hrs in presence of ZnCl2 by Celltiter-Glo luminescent cell viability assay; format: cell-based
HUVEC = experiment: Cytotoxicity against HUVEC assessed as reduction in cell viability measured after 72 hrs by Celltiter-Glo luminescent cell viability assay; format: cell-based; settings: Homo sapiens
Summary of the method: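 Cells seeded at 2500-3000 per well, exposed to a range of compound concentrations for 72 h. Viability read by CellTiter-Glo luminescence. Data normalised to DMSO controls, given as the mean of three independent measurements, with IC50 obtained by curve fitting.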

[11] = test system: Epidermal growth factor receptor (Homo sapiens), P00533 [L858R]; experiment: Inhibition of EGFR L858R mutant phosphorylation at Y1068 residue in human NCI-H3255 cells measured after 4 hrs by Western blot analysis; format: cell-based
Summary of the method: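 H3255 cells treated with a range of concentrations for 4 h, then lysed in cold RIPA containing 1% PMSF. Lysate protein quantified by BCA, separated by SDS-PAGE and transferred to PVDF. Blocked in 5% milk, probed with anti-phospho-EGFR (Y1068) and developed by ECL.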

NCI-H3255 [12] = experiment: Cell cycle arrest in human NCI-H3255 cells assessed as accumulation at G0/G1 phase at 1 uM measured after 72 hrs by propidium iodide staining based flow cytometry (reference value: 53.55%); format: functional
Summary of the method: (§3)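 H3255 cells in 10% FBS/RPMI given DMSO or compound at 1, 5 or 10 µM for 72 h, then washed in cold PBS, fixed in 70% cold ethanol and held overnight at -20 °C. Stained with PI/RNase buffer for 15 min at room temperature, then analysed by flow cytometry with ModFit phase modelling.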

NCI-H3255 [13] = experiment: Cell cycle arrest in human NCI-H3255 cells assessed as accumulation at S phase at 1 uM measured after 72 hrs by propidium iodide staining based flow cytometry (reference value: 36.26%); format: functional; summary of the method: as §3
NCI-H3255 [14] = experiment: Cell cycle arrest in human NCI-H3255 cells assessed as accumulation at G2/M phase at 1 uM measured after 72 hrs by propidium iodide staining based flow cytometry (reference value: 10.18%); format: functional; summary of the method: as §3
NCI-H3255 [15] = experiment: Cell cycle arrest in human NCI-H3255 cells assessed as accumulation at G0/G1 phase at 5 uM measured after 72 hrs by propidium iodide staining based flow cytometry (reference value: 53.55%); format: functional; summary of the method: as §3
NCI-H3255 [16] = experiment: Cell cycle arrest in human NCI-H3255 cells assessed as accumulation at S phase at 5 uM measured after 72 hrs by propidium iodide staining based flow cytometry (reference value: 36.26%); format: functional; summary of the method: as §3
NCI-H3255 [17] = experiment: Cell cycle arrest in human NCI-H3255 cells assessed as accumulation at G2/M phase at 5 uM measured after 72 hrs by propidium iodide staining based flow cytometry (reference value: 10.18%); format: functional; summary of the method: as §3
NCI-H3255 [18] = experiment: Cell cycle arrest in human NCI-H3255 cells assessed as accumulation at G0/G1 phase at 10 uM measured after 72 hrs by propidium iodide staining based flow cytometry (reference value: 53.55%); format: functional; summary of the method: as §3
NCI-H3255 [19] = experiment: Cell cycle arrest in human NCI-H3255 cells assessed as accumulation at S phase at 10 uM measured after 72 hrs by propidium iodide staining based flow cytometry (reference value: 36.26%); format: functional; summary of the method: as §3
NCI-H3255 [20] = experiment: Cell cycle arrest in human NCI-H3255 cells assessed as accumulation at G2/M phase at 10 uM measured after 72 hrs by propidium iodide staining based flow cytometry (reference value: 10.18%); format: functional; summary of the method: as §3
[21] = Induction of H2S generation in pH 7.4 PBS:acetone buffer at 20 uM measured within 1 hr by NIR-HS probe based fluorescence spectrophotometric method; format: functional; summary of the method: as §2
NCI-H3255 [22] = experiment: Antiproliferative activity against human NCI-H3255 cells assessed as cell growth inhibition at 10 uM measured after 72 hrs by Celltiter-Glo luminescent cell viability assay relative to control; settings: NCI-H3255, 72 h

Row | GI50 [2] | GI50 [3] | GI50 [4] | GI50 [5] | GI50 [6] | Structure (SMILES) | GI50 [1] | other results
1 | 2.65 µM | 3.39 µM | 0.83 µM | 6.35 µM | 8.58 µM | COc1ccc(Nc2ncnc3cc(OCCCOc4ccc(-c5cssc5=S)cc4)c(OC)cc23)cc1OC | > 10 µM | Drug metabolism [7]: Metabolite detected; Drug metabolism [8]: Metabolite detected
2 | 3.91 µM | 2.34 µM | 0.058 µM | > 10 µM | 1.35 µM | C=CCSSCCC(=O)OCCCOc1cc2ncnc(Nc3ccc(Br)cc3)c2cc1OC | > 10 µM | –
3 | 3.79 µM | 4.08 µM | 0.6 µM | > 10 µM | 1.87 µM | COc1cc2c(Nc3ccc([N+](=O)[O-])cc3)ncnc2cc1OCCCOc1ccc(-c2cssc2=S)cc1 | > 10 µM | –
4 | 4.27 µM | 2.49 µM | 0.29 µM | 3.16 µM | 4.36 µM | O=C(COc1ccc(-c2cssc2=O)cc1)Nc1ccc2ncnc(Nc3ccc(F)c(Cl)c3)c2c1 | > 10 µM | Drug metabolism [7]: Metabolite detected; Drug metabolism [8]: Metabolite detected
5 | > 10 µM | > 10 µM | 0.008 µM | 6.03 µM | 0.787 µM | C=CCSSCCC(=O)OCCCOc1cc2ncnc(Nc3cccc(Br)c3)c2cc1OC | > 10 µM | GI50 [9]: 0.0069 µM; GI50 [10]: 0.303 µM; IC50 (HUVEC): > 10 µM; inhibition [11]: Dose-dependent effect; Activity (NCI-H3255 [12]): 60.32%; Activity (NCI-H3255 [13]): 34.49%; Activity (NCI-H3255 [14]): 5.19%; Activity (NCI-H3255 [15]): 84.88%; Activity (NCI-H3255 [16]): 10.23%; Activity (NCI-H3255 [17]): 4.89%; Activity (NCI-H3255 [18]): 88.61%; Activity (NCI-H3255 [19]): 8.73%; Activity (NCI-H3255 [20]): 2.66%; Drug metabolism [7]: Metabolite detected; Drug metabolism [21]: Metabolite detected
6 | > 10 µM | > 10 µM | 0.27 µM | > 10 µM | > 10 µM | COc1cc2c(Nc3ccc(F)c(Cl)c3)ncnc2cc1OCCCOc1ccc(-c2cssc2=S)cc1 | > 10 µM | –
7 | 9.23 µM | 9.56 µM | 0.25 µM | > 10 µM | 1.41 µM | COc1cc2c(Nc3ccc(Br)cc3)ncnc2cc1OCCCOc1ccc(-c2cssc2=S)cc1 | > 10 µM | –
8 | 3.79 µM | 1.98 µM | 0.38 µM | 1.65 µM | 7.47 µM | COc1cc2c(Nc3cccc(C(F)(F)F)c3)ncnc2cc1OCCCOc1ccc(-c2cssc2=S)cc1 | > 10 µM | –
9 | 9.23 µM | 3.06 µM | 0.12 µM | > 10 µM | 2.4 µM | COc1cc2c(Nc3cccc(Br)c3)ncnc2cc1OCCCOc1ccc(-c2cssc2=S)cc1 | > 10 µM | –

More lines, now with the values behind:

Row | Structure (SMILES) | GI50 [2] | GI50 [3] | GI50 [4] | GI50 [5] | GI50 [6] | GI50 [1] | other results
10 | C=CCCSSCC(=O)Nc1ccc2ncnc(Nc3ccc(F)c(Cl)c3)c2c1 | > 10 µM | > 10 µM | 0.012 µM | > 10 µM | 0.349 µM | > 10 µM | –
11 | O=C(COc1ccc(-c2cssc2=O)cc1)Nc1ccc2ncnc(Nc3cccc(C(F)(F)F)c3)c2c1 | – | – | – | – | – | > 10 µM | –
12 | C=CCCSSCC(=O)Nc1ccc2ncnc(Nc3cccc(C(F)(F)F)c3)c2c1 | – | – | – | – | – | > 10 µM | –
13 | [Cl-].[Cl-].[Zn+2] [ZINC CHLORIDE] | – | – | – | – | – | – | Cell proliferation rate % at 10 µM (NCI-H3255 [22]): 54%
14 | C=CC(=O)Nc1cc(Nc2nccc(-c3cn(C)c4ccccc34)n2)c(OC)cc1N(C)CCN(C)C [OSIMERTINIB] | – | – | – | – | – | – | IC50 (HUVEC): 7.28 µM
15 | C=CCCSSCC(=O)Nc1ccc2ncnc(Nc3cccc(Br)c3)c2c1 | > 10 µM | > 10 µM | 0.011 µM | > 10 µM | 0.519 µM | > 10 µM | –
16 | O=C(COc1ccc(-c2cssc2=O)cc1)Nc1ccc2ncnc(Nc3cccc(Br)c3)c2c1 | – | – | – | – | – | > 10 µM | –
